Drawing on BindingDB's records for doi:10.1021/jm0582625 (University of Illinois At Urbana-Champaign, 2006), this text covers IC50 for five compounds.

One experiment deals with T1, Phosphotransferase (Trypanosoma cruzi, UniProt Q8ST54).
T1 sequence (Q8ST54 whole entry): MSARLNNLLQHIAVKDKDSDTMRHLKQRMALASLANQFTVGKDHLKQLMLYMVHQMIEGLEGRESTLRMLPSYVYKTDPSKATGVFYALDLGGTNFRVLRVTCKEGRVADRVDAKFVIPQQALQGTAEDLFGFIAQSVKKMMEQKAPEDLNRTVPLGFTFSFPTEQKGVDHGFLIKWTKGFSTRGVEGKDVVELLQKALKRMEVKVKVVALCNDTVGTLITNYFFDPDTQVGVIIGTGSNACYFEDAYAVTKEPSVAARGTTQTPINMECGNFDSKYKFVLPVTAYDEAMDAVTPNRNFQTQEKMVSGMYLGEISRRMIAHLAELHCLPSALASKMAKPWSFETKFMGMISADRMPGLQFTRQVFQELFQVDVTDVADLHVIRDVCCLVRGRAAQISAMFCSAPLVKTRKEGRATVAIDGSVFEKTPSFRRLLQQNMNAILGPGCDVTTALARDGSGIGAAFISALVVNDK
The experiment can be described thus: Inhibitory activity against Trypanosoma cruzi hexokinase. In a few lines: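 Native glycosomal T. cruzi hexokinase, purified by a previously described procedure. Activity was followed as NADPH formation at 340 nm, coupled to D-glucose-6-phosphate dehydrogenase. Inhibition was reported as IC50.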

Experiment [1] addresses farnesyl pyrophosphate synthase (Leishmania major). Briefly: Inhibitory activity against FPPS in Leishmania major.

Where only a bound is given, the exact number is not on record here.

Consider `O=P(O)(O)C(CN[C@@H](CO)c1ccccc1)P(=O)(O)O`, for which the concentration for half-maximal inhibition (IC50) against Phosphotransferase was above 300 µM.
In experiment [1], `O=P(O)(O)C(Cc1cccc(-c2ccccc2)c1)S(=O)(=O)O` (stereo not given) [2-biphenyl-3-yl-1-phosphono-ethanesulfonic acid] had an IC50 of 11 µM.
The compound `C[C@H](NC(P(=O)(O)O)P(=O)(O)O)c1cccc2ccccc12` [(Bis-phosphono-methyl)-((S)-1-naphthalen-1-yl-ethyl)-ammonium] had an IC50 at Phosphotransferase above 300 µM.
For `O=P(O)(O)C(NC1CC1)P(=O)(O)O` [(cyclopropylamino-phosphono-methyl)-phosphonic acid], at Phosphotransferase, the concentration for half-maximal inhibition (IC50) is above 300 µM.
On the same count and under the same terms, under `CCCNC(P(=O)(O)O)P(=O)(O)O` [propylaminomethylene-1,1-bisphosphonate] stands above 300 µM.
